We go through twelve compounds from ChEMBL document CHEMBL1938300 (Bioorg Med Chem, 2011).

Molecules are shown by their SMILES. ≈ marks a conversion by molar mass, not a printed value.

As usually defined, the AUC is concentration integrated over time. A lower AUC goes with low exposure. Broadly, the Vd is the apparent volume that relates the amount in the body to the concentration in plasma or blood. A high value points to extensive tissue distribution. As a reminder, the clearance is a measure of how efficiently the substance is removed, as volume per time. A lower clearance goes with a low capacity for elimination. A word on the bioavailability: it is the share of a dose that reaches the circulation, judged against a reference dose that is usually intravenous. A high value points to much systemic uptake. Broadly, the half-life is the time needed for the level to fall by half in the phase considered. The low end stands for rapid decline, the high end for slow decline. Broadly, the solubility is the concentration that dissolves in the medium under given conditions. The low end stands for a poorly soluble substance, the high end for a readily soluble substance.

The test system of data set [1] is Rattus norvegicus. The experiment in a line: AUC in Sprague-Dawley rat at 1 mg/kg, iv by HPLC. It is filed as ADME, organism-based, Plasma. More on the design: dose 1 mg/kg, route intravenous. The settings on record: in vivo.
The test system of data set [2] is Rattus norvegicus. In words: AUC in Sprague-Dawley rat at 5 mg/kg, po by HPLC. It counts as ADME, organism-based, Plasma. To be noted: in vivo. Also on record: dose 5 mg/kg, route oral.
The nature of data set [3]: Volume of distribution in Sprague-Dawley rat by HPLC. The settings on record: in vivo. It is filed as ADME, organism-based. A digest of the protocol: (§1)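 Rat IV pharmacokinetics: male Sprague-Dawley, n=3, 1 mg/kg tail-vein dose in 3% DMSO/30% Solutol/67% PBS; plasma over 0.083–6 h quantified by HPLC-MS/MS; parameters estimated per rat by non-compartmental analysis.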

A short description of data set [4]: Clearance in Sprague-Dawley rat by HPLC. It counts as ADME, organism-based. The settings on record: in vivo. A digest of the protocol:
as §1

The nature of data set [5]: Oral bioavailability Sprague-Dawley rat at 5 mg/kg by HPLC. To be noted: in vivo. It counts as ADME, organism-based. In short, it runs like this: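 Male Sprague-Dawley rats (n=3/group) given 1 mg/kg IV (DMSO/Solutol/PBS) or, after overnight fast, 5 mg/kg oral gavage in PEG400; plasma by HPLC-MS/MS; F% = dose-normalised oral AUC0-∞ divided by IV AUC0-∞, times 100.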

Data set [6] in a line: Half life in Sprague-Dawley rat liver microsomes. It is filed as ADME, Microsome. In general terms: Microsomes from liver hold many membrane-bound enzymes, among them those of drug oxidation.
Data set [7] in a line: Solubility of the compound at pH 7.4. To be noted: buffer. It counts as physicochemical.
The nature of data set [8]: Solubility of the compound. It is filed as physicochemical.

With `CNC(=O)c1cccc(F)c1Nc1nc(Nc2ccc3c(c2)NC(=O)C(NC(C)=O)CC3(C)C)ncc1Cl.O=C(O)C(F)(F)F` (racemic), the values for the AUC in the data set on Rattus norvegicus [1] and with Rattus norvegicus [2] were 654 ng·h/mL and 48 ng·h/mL, respectively. The compound also returned a volume of distribution (Vd) in data set [3] of 2 L/kg. Moreover, the clearance in data set [4] was found to be 33 mL/min/kg. In addition, the bioavailability in data set [5] is 2%.

For `CNC(=O)c1cccc(F)c1Nc1nc(Nc2ccc3c(c2)NC(=O)C(NC(=O)CN(C)C)CC3(C)C)ncc1Cl.O=C(O)C(F)(F)F` (racemic), the results for the AUC in the data set on Rattus norvegicus [1] and with Rattus norvegicus [2] were 825 ng·h/mL and 61 ng·h/mL, respectively. In data set [3], this compound gave a volume of distribution (Vd) of 3 L/kg. Besides, in data set [4], the clearance is 32 mL/min/kg. This compound yielded a bioavailability in data set [5] of 1%.

Take `CNC(=O)c1cccc(F)c1Nc1nc(Nc2ccc3c(c2)NC(=O)[C@H](NC(=O)N2CCCC2)CC3(C)C)ncc1Cl`: the AUC in the data set on Rattus norvegicus [1] came out at 3460 ng·h/mL; with Rattus norvegicus [2] it was 5850 ng·h/mL. The compound also came in with a volume of distribution (Vd) in data set [3] of 0.6 L/kg. The compound further came in with a clearance in data set [4] of 5 mL/min/kg. This compound displayed a half-life in data set [6] of 21 min. Besides, in data set [7], the solubility came to 26 µg/mL (≈ 43.7 µM). The compound further gave a bioavailability in data set [5] of 34%.

Turning to `CNC(=O)c1cccc(F)c1Nc1nc(Nc2ccc3c(c2)NC(=O)C(NC(=O)COC)CC3(C)C)ncc1Cl.O=C(O)C(F)(F)F` (racemic), the AUC with Rattus norvegicus [1] came to 846 ng·h/mL; in the data set on Rattus norvegicus [2], 497 ng·h/mL. In data set [3], this compound displayed a distribution volume (Vd) of 1.3 L/kg. In data set [4], this compound showed a clearance of 20 mL/min/kg. The bioavailability in data set [5] was 12%.

`CCN1C(=O)CCC(C)(C)c2ccc(Nc3ncc(Cl)c(Nc4c(F)cccc4C(=O)NC)n3)cc21`: in data set [5], the bioavailability came out at 0%.

In the case of `CNC(=O)c1cccc(F)c1Nc1nc(Nc2ccc3c(c2)NC(=O)C(NC(=O)OC)CC3(C)C)ncc1Cl.O=C(O)C(F)(F)F` (racemic), the AUC was found to be 1200 ng·h/mL with Rattus norvegicus [1] and 987 ng·h/mL in the data set with Rattus norvegicus [2]. In data set [3], this compound showed a Vd of 1 L/kg. In data set [4], the clearance amounted to 15 mL/min/kg. This compound registered a bioavailability in data set [5] of 16%.

On to `CNC(=O)c1cccc(F)c1Nc1nc(Nc2ccc3c(c2)NC(=O)C(NC(=O)C(F)(F)F)CC3(C)C)ncc1Cl.O=C(O)C(F)(F)F` (racemic), for which the AUC was 1310 ng·h/mL in the data set on Rattus norvegicus [1] and 606 ng·h/mL in the data set with Rattus norvegicus [2]. The Vd in data set [3] came to 1.2 L/kg. In data set [4], this compound gave a clearance of 16 mL/min/kg. For the same compound, the bioavailability in data set [5] was found to be 9%. The same compound registered a solubility in data set [8] of 8 µg/mL.

For the compound `CNC(=O)c1cccc(F)c1Nc1nc(Nc2ccc3c(c2)NC(=O)[C@@H](NC(=O)N2CCCC2)CC3(C)C)ncc1Cl`, the area under the curve (AUC) was determined as 3190 ng·h/mL in the data set on Rattus norvegicus [1] and 5550 ng·h/mL with Rattus norvegicus [2]. The compound further returned a Vd in data set [3] of 0.6 L/kg. The same compound returned a clearance in data set [4] of 5 mL/min/kg. In data set [5], the bioavailability worked out at 35%.

On to `CNC(=O)c1cccc(F)c1Nc1nc(Nc2ccc3c(c2)NC(=O)C(NC(=O)N2CCCC2)CC3(C)C)ncc1Cl.O=C(O)C(F)(F)F` (racemic; form 1), for which the AUC in the data set with Rattus norvegicus [1] was 3420 ng·h/mL; with Rattus norvegicus [2], 2630 ng·h/mL. The Vd in data set [3] came to 0.8 L/kg. Moreover, the clearance in data set [4] was determined as 6 mL/min/kg. The compound also yielded a bioavailability in data set [5] of 15%.

`CNC(=O)c1cccc(F)c1Nc1nc(Nc2ccc3c(c2)NC(=O)C(N)CC3(C)C)ncc1Cl` (racemic) had an AUC in the data set with Rattus norvegicus [1] of 787 ng·h/mL. In data set [3], this compound gave a Vd of 4.6 L/kg. This compound also came in with a solubility in data set [8] above 120 µg/mL.

With `CNC(=O)c1cccc(F)c1Nc1nc(Nc2ccc3c(c2)NC(=O)CCC3(C)C)ncc1Cl`, the area under the curve (AUC) with Rattus norvegicus [1] came out at 1060 ng·h/mL; in the data set on Rattus norvegicus [2] it was 46 ng·h/mL. For the same compound, the volume of distribution (Vd) in data set [3] is 0.5 L/kg. The compound also had a clearance in data set [4] of 16 mL/min/kg. This compound also displayed a half-life in data set [6] of 15 min. Moreover, the solubility in data set [7] and in data set [8] was 21 µg/mL (≈ 43.5 µM) throughout. Besides, the bioavailability in data set [5] amounted to 1%.

Turning to `CNC(=O)c1cccc(F)c1Nc1nc(Nc2ccc3c(c2)NC(=O)C(NC(=O)N2CCCC2)CC3(C)C)ncc1Cl` (racemic; form 2), the AUC worked out at 2330 ng·h/mL with Rattus norvegicus [1] and 4660 ng·h/mL with Rattus norvegicus [2]. Also, the volume of distribution (Vd) in data set [3] amounted to 0.8 L/kg. In addition, the clearance in data set [4] worked out at 8 mL/min/kg. For the same compound, the bioavailability in data set [5] was 40%.
